Series [1] concerns the target Phosphatidylinositol 4,5-bisphosphate 3-kinase catalytic subunit gamma isoform (Homo sapiens, UniProt P48736). The series can be described thus: Inhibition of PI3K-gamma (unknown origin) after 40 mins by ADP-Glo luminescent kinase assay. The procedure, abridged:
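Final enzyme was PI3Kβ 4.8 nM and PI3Kγ 7.6 nM. ADP-Glo reagent stopped the reaction (40 min), then detection reagent was added (60 min) and luminescence read. Percent inhibition was derived from RLU.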
Background: ADP-Glo turns the ADP formed in a reaction into a luminescent signal.

Series [2] can be described thus: Antiproliferative activity against human Hs 578T cells incubated for 48 hrs by sulforhodamine B assay. It counts as functional. In general terms: In SRB staining, fixed cells bind dye roughly in proportion to their protein.
Series [3] is described as follows: Half life in rat liver microsomes. It is filed as ADME.
Series [4] can be described thus: Antiproliferative activity against human Caki1 cells incubated for 48 hrs by sulforhodamine B assay. It is filed as functional. To be noted: CAKI-1, 48 h. Summed up:
(§1)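 Run externally by the US National Cancer Institute as part of its 60 human cancer cell line cytotoxicity screen (NCI-60).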

A further series concerns SN12C. The series can be described thus: Antiproliferative activity against human SN12C cells incubated for 48 hrs by sulforhodamine B assay. It is filed as functional. Summed up:
as §1

Series [5] in a line: Antiproliferative activity against human SW620 cells incubated for 48 hrs by sulforhodamine B assay. It counts as functional. As to conditions: SW-620, 48 h. The procedure, abridged:
as §1

[6] abbreviates: read-out: pLC50 (the source's name) (converted).

The structures appear in SMILES notation. Where only a bound is given, the exact number is not on record here.

Usually IC50 stands for the concentration that inhibits the measured activity by half. Read a high IC50 as weaker potency in that assay. Broadly, the GI50 is the concentration that inhibits growth by half. Broadly, the half-life is the time needed for the level to fall by half in the phase considered. Read a high half-life as slow decline.

Phosphatidylinositol 4,5-bisphosphate 3-kinase catalytic subunit gamma isoform, sequence (P48736 whole entry, canonical isoform): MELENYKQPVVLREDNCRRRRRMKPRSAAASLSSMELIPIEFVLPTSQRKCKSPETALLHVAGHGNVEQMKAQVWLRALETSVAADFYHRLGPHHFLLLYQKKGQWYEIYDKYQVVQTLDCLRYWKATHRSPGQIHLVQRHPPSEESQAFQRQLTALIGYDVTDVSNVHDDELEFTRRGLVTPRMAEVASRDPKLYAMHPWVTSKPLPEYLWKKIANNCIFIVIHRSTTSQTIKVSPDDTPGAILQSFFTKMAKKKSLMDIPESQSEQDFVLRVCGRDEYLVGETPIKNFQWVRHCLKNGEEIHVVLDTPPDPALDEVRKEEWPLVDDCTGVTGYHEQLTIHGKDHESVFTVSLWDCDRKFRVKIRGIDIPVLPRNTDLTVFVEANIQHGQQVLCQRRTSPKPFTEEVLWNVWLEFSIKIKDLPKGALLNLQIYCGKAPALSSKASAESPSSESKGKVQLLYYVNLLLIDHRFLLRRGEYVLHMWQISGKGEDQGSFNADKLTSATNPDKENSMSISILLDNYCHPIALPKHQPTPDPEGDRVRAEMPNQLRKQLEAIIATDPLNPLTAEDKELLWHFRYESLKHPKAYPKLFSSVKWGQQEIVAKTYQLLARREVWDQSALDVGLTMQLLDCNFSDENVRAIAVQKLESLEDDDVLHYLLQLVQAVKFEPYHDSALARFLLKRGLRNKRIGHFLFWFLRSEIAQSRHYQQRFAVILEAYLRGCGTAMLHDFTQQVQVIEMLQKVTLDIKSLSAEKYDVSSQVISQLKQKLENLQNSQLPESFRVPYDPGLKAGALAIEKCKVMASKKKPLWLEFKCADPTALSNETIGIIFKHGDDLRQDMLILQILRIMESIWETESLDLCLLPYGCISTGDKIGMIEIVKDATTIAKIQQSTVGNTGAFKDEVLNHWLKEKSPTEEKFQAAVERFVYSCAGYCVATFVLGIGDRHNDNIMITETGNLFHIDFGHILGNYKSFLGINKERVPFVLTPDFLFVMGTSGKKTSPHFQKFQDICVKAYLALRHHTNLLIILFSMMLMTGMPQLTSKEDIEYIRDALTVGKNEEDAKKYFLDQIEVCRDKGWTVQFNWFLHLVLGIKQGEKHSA

`COc1ncc(-c2ccc3nccc(C#CCN4CCN(S(C)(=O)=O)CC4)c3c2)cc1NS(=O)(=O)c1ccc(F)cc1F`: half-maximal inhibition in series [1] (IC50) required 2.7 nM. In addition, the 50% growth inhibitory concentration (GI50) in series [2] is 18.6 nM; in series [4], 155 nM; with SN12C, 102 nM; in series [5], 229 nM. The CC50 was greater than 100000 nM in series [2] (setting [6]), 40700 nM in series [4] (setting [6]), greater than 100000 nM with SN12C (setting [6]) and 6920 nM in series [5] (setting [6]). Moreover, the half-life in series [3] came to 29 min. The TGI in series [4] (read-out: pTGI (converted)) is 13800 nM; in the series with SN12C (read-out: pTGI (converted)), 12300 nM; in series [5] (read-out: pTGI (converted)), 1950 nM.

Values taken from ChEMBL document CHEMBL3763019, “Discovery of benzenesulfonamide derivatives as potent PI3K/mTOR dual inhibitors with in vivo efficacies against hepatocellular carcinoma” (Bioorg Med Chem, 2016).
